Screening results from PubChem BioAssay.
In the library only some 2.3% were active in any assay of this set; here they are far more common.
DNMT1 inh = blocks human DNA methyltransferase DNMT1. P26358. DNMT1 molecular beacon, Hinp1I cleavage, fluorescence. inhibition (reported as % activation of signal), % at 10 µM. actives 0.83% (n = 360,000). AID 588458; in the data active = inhibition above about 50%
CSN inh = CSN deneddylation inhibition | Q92905 | Purified CSN, SCF-Nedd8-OG deneddylation, fluorescence polarization | inhibition, % at 12.5 µM | actives 0.38% (n = 360,000);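 active = pattern-corrected inhibition above about 35%, with an unprinted fluorescence ratio check between 0.5 and 1.5, limit read from the data, passing the limit was not always enough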
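Test system: Human Csn5 produced in HEK293T cells | Compound: 12.5 µM single point | Times: 90 min, room temperature | Signal: Fluorescence polarization readout | Read-out basis: % inhibition of substrate cleavage by Csn5 | Controls: no-enzyme wells high, enzyme-with-substrate wells low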
SUMO1-SIM PPI = SUMO1-SIM interaction modulation; SUMO1 binding to a labelled peptide, TR-FRET, 1 h; AID 602429; actives 0.33% (n = 360,000); inhibition, % at 20 µM; P63165; in the data active = inhibition above about 37%
Target sequence (P63165 whole entry, looked up): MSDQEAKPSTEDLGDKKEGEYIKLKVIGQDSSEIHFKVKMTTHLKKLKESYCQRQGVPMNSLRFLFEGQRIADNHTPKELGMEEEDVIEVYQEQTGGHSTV
SKN-1 block = blocks SKN-1 activity in C. elegans. inhibition, % at 21.8 µM. C. elegans VP596 Pgst-4::GFP/RFP ratio, acrylamide-induced, 24 h. actives 0.49% (n = 360,000). AID 624304;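 active = interference check ratio from 0.5 to 1.5 plus GFP to RFP signal ratio inhibition reaching or exceeding a fixed threshold, cut at about 30% in these data, passing the limit was not always enough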
MT1-MMP act inh = blocks activation of human MT1-MMP. P50281. HT1080 RFP-PRO-GFP cells, GFP/RFP ratio fluorescence, overnight; percent of plate control window, DMSO zero. GFP/RFP ratio change, % at 20 µM. actives 0.061% (n = 360,000). AID 651647;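 active = GFP/RFP ratio change of at least 30% with cell ATP level not reduced by more than half and red fluorescence within 50% of control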
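Test system: HT1080 cells expressing an RFP-PRO-GFP fluorescent reporter construct / Compound dosing: single-point 20 µM compound, 1% DMSO / Schedule: cells overnight before dosing, compound overnight, 37 °C, 5% CO2 / Evaluation: GFP/RFP fluorescence ratio / Control set: DMSO and RFP-L50D-GFP cell wells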
Rpn11 block = inhibitors of human proteasome Rpn11; O00487; human 26S proteasome, Ub4-pepOG fluorescence polarization; 20S core pre-blocked with epoxomicin; inhibition, % at 20 µM; actives 0.59% (n = 360,000); AID 588493;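 active = inhibition at 20 µM, scaled to each plate's controls, above about 33%, limit read from the data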
Target sequence (O00487 whole entry, looked up): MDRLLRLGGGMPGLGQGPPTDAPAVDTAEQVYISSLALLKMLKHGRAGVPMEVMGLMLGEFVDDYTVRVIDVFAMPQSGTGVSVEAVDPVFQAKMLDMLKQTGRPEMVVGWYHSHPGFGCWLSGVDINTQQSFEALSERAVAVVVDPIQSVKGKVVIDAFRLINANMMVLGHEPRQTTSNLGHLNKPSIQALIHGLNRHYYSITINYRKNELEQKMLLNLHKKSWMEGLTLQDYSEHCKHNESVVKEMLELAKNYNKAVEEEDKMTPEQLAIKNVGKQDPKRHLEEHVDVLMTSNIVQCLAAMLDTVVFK
Beacon interf DR = counter-screen for DNMT1 inhibitors: spectral interference, dose response; shares compounds with DNMT1 inh; molecular beacon fluorescence; IC50, µM; 200 tested, under 10 active; AID 602382; call rule not given here
DNMT1 confirm = confirmation of human DNMT1 inhibitors | DNMT1 molecular beacon HinP1I cleavage, fluorescence | actives 8% (n = 2,300) | shares compounds with DNMT1 inh | inhibition, % at 10 µM | AID 602385;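 active = average inhibition of at least 30% in the single-concentration confirmation test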
Beacon interf = counter-screen for DNMT1 inhibitors: spectral interference | activation (fluorescence interference), % at 10 µM | shares compounds with DNMT1 inh | DNMT1 molecular beacon spectral interference counterscreen, fluorescence 485/520 | actives 1% (n = 2,300);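 active = activation of at least 30% at 10 µM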;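 note: DNMT1 catalytic domain with a HinP1I cleavage step and a FAM/dabcyl DNA beacon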
Of the large screens only hits and unclear results are named; the others gave an inactive call (follow-up assays come after a bar, where shown).

CCc1ccc(N(CC(=O)NC(C)(C)C)C(=O)CCC(=O)Nc2ccccn2)cc1	DNMT1 inh 60.0 | DNMT1 confirm inactive | Beacon interf inactive
COc1ccc(C(=O)N=c2sccn2C)cc1	none
CC(C)CN1C(=O)CN(S(C)(=O)=O)CC1(C)C(=O)Nc1ccc2c(c1)OCCO2 (stereo not drawn)	none (no result: DNMT1 inh, Rpn11 block)
O=C(NCC(O)c1nc2ccccc2[nH]1)c1cc([N+](=O)[O-])ccc1F (stereo not drawn)	none
Cc1ccccc1NC(=O)C1Cc2ccccc2CN1C(=O)c1ccco1 (stereo not drawn)	none
CC(C)Nc1nc(NCc2ccccc2)c2sccc2n1	none
O=C(CCS(=O)(=O)c1ccc(Br)cc1)NCc1ccco1	DNMT1 inh 57.2 | DNMT1 confirm inactive | Beacon interf inactive
Cc1occc1C(=O)NCc1ccc2c(c1)OCO2	none
CCCCCCNC(=O)c1cc(-c2ccco2)nc2ccccc12	DNMT1 inh 106.1 | DNMT1 confirm inactive | Beacon interf inactive
Cc1cc(C)n(CCN(C)C(=O)c2cc(COc3c(F)cccc3F)on2)n1	DNMT1 inh 51 | DNMT1 confirm inactive | Beacon interf inactive
O=C(O)c1ccc2nc(-c3ccco3)c(-c3ccco3)nc2c1	DNMT1 inh 100, SUMO1-SIM PPI 40 | DNMT1 confirm inactive | Beacon interf inactive
O=C(COc1cccc([N+](=O)[O-])c1)N/N=C/c1ccco1	DNMT1 inh 59 | DNMT1 confirm inactive | Beacon interf inactive
O=C(/C=C/c1ccco1)c1cccc([N+](=O)[O-])c1	DNMT1 inh 62 | DNMT1 confirm inactive | Beacon interf inactive
CCN(CC)c1ccc2cc(-c3nnc(-c4ccncc4)o3)c(=O)oc2c1	DNMT1 inh 136 (not shown: Rpn11 block) | DNMT1 confirm 88 | Beacon interf 61
CN1OC[C@@H]2CN3C(=O)N(c4ccccc4)c4ccccc4[C@@H]3C[C@@H]21	none
CCN1/C(=C/c2cccc[n+]2C)Sc2ccc(OC)cc21	none
CC(C)(C)OC(=O)NCc1ccc(NC(=O)c2nc[nH]c2C(=O)NCCNC(=O)c2[nH]cnc2C(=O)Nc2ccc(CNC(=O)OC(C)(C)C)cc2)cc1	DNMT1 inh 64.5 | DNMT1 confirm inactive | Beacon interf inactive
Cc1cc(/C=C2\SC(N)=NC2=O)c(C)n1-c1ccccc1	none
O=c1nc2c(O)cccn2c2c1c(=O)[nH]c1ccccc12	DNMT1 inh 105.1 | DNMT1 confirm inactive | Beacon interf inactive
COc1cccc(CNC(=O)Cn2cccc2)c1	none
Cc1ccc(NC(=O)Cn2c(O)c(N=NC(N)=O)c3ccccc32)cc1	none
Cc1nc(NC(=O)c2ccccc2)sc1-c1cc(C(=O)N2CCOCC2)nn1Cc1ccccc1	none
Cc1ccc(Cc2c(-c3cccc(Cl)c3)nc3ccc(C)cn23)cc1	none
CC(Sc1nc2ccc(C(=O)c3ccccc3)cc2[nH]1)C(=O)O (stereo not drawn)	DNMT1 inh 81 | DNMT1 confirm inactive | Beacon interf inactive
CCOC(=O)CN1C(=O)S/C(=C\c2ccc(-c3ccc(C(=O)O)c(Cl)c3)o2)C1=O	DNMT1 inh 65 | DNMT1 confirm inactive | Beacon interf inactive
O=C(NC1CCC(O)CC1)c1cc(-c2ccco2)nc2ccccc12 (stereo not drawn)	DNMT1 inh 57 | DNMT1 confirm inactive | Beacon interf inactive
COC(=O)C1CCN(C(=O)c2cc(-c3ccco3)nc3ccccc23)CC1	DNMT1 inh 86 | Beacon interf DR inactive | DNMT1 confirm 50 | Beacon interf inactive
Cc1cc(C)n(CCNC(=O)c2cc(COc3c(F)cccc3F)on2)n1	none
COc1ccc(O)c(C(c2c(C)[nH][nH]c2=O)c2c(C)[nH][nH]c2=O)c1	DNMT1 inh 53.3, SUMO1-SIM PPI 43.0 | DNMT1 confirm inactive | Beacon interf inactive
CC(=O)Nc1ccc(OCc2cn(CC(=O)c3ccc(O)cc3)nn2)cc1	DNMT1 inh 57 | DNMT1 confirm inactive | Beacon interf inactive
O=C(C[C@H]1C/C=C\C[C@H](Cc2ccc(F)cc2)C(=O)O[C@@H](c2ccccc2)CNC1=O)N[C@@H](CO)Cc1ccccc1	DNMT1 inh 62.5 | DNMT1 confirm inactive | Beacon interf inactive
COc1cccc(CNC(=O)[C@@H]2CCCN2C(=O)[C@H]2CCCCN2C(=O)c2c(F)cccc2F)c1	none (no result: DNMT1 inh, Rpn11 block)
CCCC[N+](C)(C)CCC(=O)NC(C)(C)CS(=O)(=O)[O-]	DNMT1 inh 66 | DNMT1 confirm inactive | Beacon interf inactive
O=C(N/N=C/C=C\c1ccccc1[N+](=O)[O-])c1cccs1	none
C=C(C)C(=O)Nc1cccc(C2=NOC3(C2)C[C@@H](C(N)=O)N(C(=O)c2cc([N+](=O)[O-])cc([N+](=O)[O-])c2)C3)c1 (stereo partly drawn)	DNMT1 inh 87, SUMO1-SIM PPI 46 | DNMT1 confirm inactive | Beacon interf inactive
CCCOc1ccc(C2C(C(=O)c3ccco3)=C(O)C(=O)N2CCCn2ccnc2)cc1OC (stereo not drawn)	none
Clc1ccc(-c2nnc(-c3ccccc3)c(-c3ccccc3)n2)cc1	none
O=C(Nc1ccccc1C(=O)O)c1cccc(NC(=O)c2ccccc2Br)c1	none
CCOC(=O)c1c(NC(C)=O)sc2c(OCCN(CC)CC)c(Br)ccc12	none
CCOC(=O)c1ccc(N/N=C/c2cc(Br)cc([N+](=O)[O-])c2O)cc1	DNMT1 inh 70 | DNMT1 confirm inactive | Beacon interf inactive
Cc1ccsc1C(=O)C1CCCN(Cc2cccn2-c2ccc(Cl)cn2)C1 (stereo not drawn)	DNMT1 inh 113 | DNMT1 confirm inactive | Beacon interf inactive
COc1ccccc1N1CCN(/N=C/c2ccc([N+](=O)[O-])cc2)CC1	none
O=C(Nc1ccc(NC(=O)c2cccs2)cc1)c1ccc(Br)o1	DNMT1 inh 54 | DNMT1 confirm inactive | Beacon interf inactive
